The subject of series [1] is Mus musculus. Put plainly: Anticonvulsant activity after intraperitoneal injection into mice by using MES screen test after 0.5 hr. Format: functional.
Series [2] relates to Mus musculus. Put plainly: Anticonvulsant activity after intraperitoneal injection into mice measured in a maximal electroshock scree (MES) screen. Format: functional. In general terms: The maximal electroshock test induces tonic seizures with an electrical stimulus.
The subject of series [3] is Mus musculus. Put plainly: Anticonvulsant activity after intraperitoneal injection into mice by using scPTZ screen after 0.5 hr. Format: functional.
Series [4] relates to Mus musculus. Put plainly: Toxicity after intraperitoneal injection into mice by using toxicity screen test after 0.5 hr. Format: organism-based. The following applies: in vivo, ip. In a few lines: (§1)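 Mice injected intraperitoneally at 30, 100 and 300 mg/kg and examined 0.5 and 4 h afterwards. Each entry is the minimum dose giving activity (MES protection, scPTZ protection, or rotorod failure for neurotoxicity) in half or more of the mice. Activity is called absent if nothing occurs at 300 mg/kg.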

Series [5] relates to Mus musculus. Put plainly: Compound was tested for toxicity after intraperitoneal injection into mice by using toxicity screen test after 4 hr. The settings on record: in vivo, ip. Format: organism-based. In a few lines:
as §1

Series [6] deals with Mus musculus. Description: Compound was tested for anticonvulsant activity after intraperitoneal injection into mice by using MES screen test after 0.5 hr. Format: functional. The following applies: ip. In a few lines:
as §1

The nature of series [7]: Compound was tested for toxicity after intraperitoneal injection into mice by using neurotoxicity screen test after 1 hr. Format: organism-based. The following applies: mouse, in vivo, ip. In a few lines: (§2)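 Quantitative intraperitoneal mouse testing in the MES, scPTZ or rotorod neurotoxicity screens at the peak time given for each compound (0.25–2 h). ED50 or TD50 reported in mg/kg with 95% CI and slope (SE).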

The subject of series [8] is Rattus norvegicus. Put plainly: Compound was tested for anticonvulsant activity after Oral Administration into Rats by using MES screen test after 0.25h,dose 12.50 mg/kg; number of rats out of four which were protected. Format: functional. The settings on record: dose 12.5 mg/kg. In a few lines:
(§3)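 Rats received the compound orally. […] Rats were tested in the MES screen at 0.25, 0.5, 1, 2 and 4 h. Each value is the number of rats protected out of 4. The test followed NINDS procedures.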

Series [9] has as its system Rattus norvegicus. Description: Compound was tested for anticonvulsant activity after Oral Administration into Rats by using MES screen test after 4h,dose 12.50 mg/kg; number of rats out of four which were protected. Format: functional. The following applies: dose 12.5 mg/kg. The gist of the method:
as §3

The subject of series [10] is Rattus norvegicus. Description: Compound was tested for anticonvulsant activity after Oral Administration into Rats by using MES screen test after 0.5h,dose 12.50 mg/kg; number of rats out of four which were protected. The settings on record: dose 12.5 mg/kg. Format: functional. The gist of the method: as §3
Series [11] concerns Rattus norvegicus. Description: Compound was tested for anticonvulsant activity after Oral Administration into Rats by using MES screen test after 1h,dose 12.50 mg/kg; number of rats out of four which were protected. Format: functional. The following applies: dose 12.5 mg/kg. The gist of the method: as §3
For series [12], the system named is Rattus norvegicus. Description: Compound was tested for anticonvulsant activity after Oral Administration into Rats by using MES screen test after 2h,dose 12.50 mg/kg; number of rats out of four which were protected. Format: functional. The settings on record: dose 12.5 mg/kg. In a few lines: as §3
The nature of series [13]: Protection index = TD50/ED50 (MES). The settings on record: mouse, in vivo; read-out: PI.
Series [14] in a line: Partition coefficient (logP). Format: physicochemical. The following applies: octanol/water. In a few lines:
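Partition between 1-octanol and buffer at pH 7.4, with solutions prepared in 1-octanol before buffer is added. Quantified by UV, using λmax and ε values measured in 1-octanol.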

Series [15] deals with Mus musculus. Put plainly: Anticonvulsant activity after intraperitoneal injection into mice by using scPTZ screen test after 4 hr. Format: functional.
In series [16] the test system is Mus musculus. Put plainly: Compound was tested for anticonvulsant activity after intraperitoneal injection into mice by using MES screen test after 1 hr. The following applies: ip. Format: functional. The gist of the method:
as §2

Series [17] concerns Mus musculus. Put plainly: Compound was tested for anticonvulsant activity after intraperitoneal injection into mice by using scPTZ screen test after 0.5 hr. The following applies: ip. Format: functional. In a few lines: as §1
Series [18] is described as follows: Compound was tested for […] after intraperitoneal injection into mice by using neurotoxicity screen test after 2 hr. The settings on record: mouse, in vivo, ip. Format: organism-based. The gist of the method: as §2
In series [19] the test system is Rattus norvegicus. Description: Compound was tested for anticonvulsant activity after Oral Administration into Rats by using MES screen test after 4h,dose 50 mg/kg; number of rats out of four which were protected. Format: functional. The gist of the method:
as §3

The test system of series [20] is Rattus norvegicus. Put plainly: Compound was tested for anticonvulsant activity after Oral Administration into Rats by using MES screen test after 2h,dose 50 mg/kg; number of rats out of four which were protected. Format: functional. The gist of the method: as §3
The test system of series [21] is Rattus norvegicus. Description: Compound was tested for anticonvulsant activity after Oral Administration into Rats by using MES screen test after 0.25h,dose 50 mg/kg; number of rats out of four which were protected. Format: functional. In a few lines:
as §3

Series [22] relates to Rattus norvegicus. Put plainly: Compound was tested for anticonvulsant activity after Oral Administration into Rats by using MES screen test after 0.5h,dose 50 mg/kg; number of rats out of four which were protected. Format: functional. In a few lines: as §3
Series [23] relates to Rattus norvegicus. Description: Compound was tested for anticonvulsant activity after Oral Administration into Rats by using MES screen test after 1h,dose 50 mg/kg; number of rats out of four which were protected. Format: functional. The gist of the method: as §3
The subject of series [24] is Rattus norvegicus. Description: Compound was tested for anticonvulsant activity after Oral Administration into rat by using MES screen test after 4 hr. Format: functional. In a few lines:
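Rats dosed orally, typically at 50 mg/kg first, then mostly 12.5 mg/kg (some compounds at 30 mg/kg), and tested by maximal electroshock. Four rats per compound, scored at 0.25, 0.5, 1, 2 and 4 h as the number of rats protected out of 4.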

Series [25] in a line: Compound was tested for toxicity after oral administration in rat by using neurotoxicity screen test after 0.25-24 hr. The following applies: in vivo. Format: organism-based. In a few lines: (§4)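 Rat neurotoxicity after oral dosing, observed at 0.25, 0.5, 1, 2, 4, 6, 8 and 24 h (8 h omitted for one compound).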
Series [26] can be described thus: Protection index = TD50/ED50. Format: ADME. The settings on record: read-out: PI.
The nature of series [27]: Compound was tested for toxicity after intraperitoneal injection into mice by using neurotoxicity screen test after 2 hr. Format: organism-based. The settings on record: mouse, in vivo, ip. The gist of the method:
as §2

The subject of series [28] is Rattus norvegicus. Description: Compound was tested for anticonvulsant activity after Oral Administration into Rats by using MES screen test after 0.25h,dose 50 mg/kg; No activity was demonstarted. Format: functional, organism-based. Further details: dose 50 mg/kg. In a few lines:
as §3

The subject of series [29] is Rattus norvegicus. Description: Compound was tested for anticonvulsant activity after Oral Administration into Rats by using MES screen test after 0.5h,dose 50 mg/kg; number of rats out of four which were protected. Format: functional. The gist of the method: as §3
In series [30] the test system is Mus musculus. Put plainly: Compound was tested for anticonvulsant activity after intraperitoneal injection into mice by using scPTZ screen test after 1 hr. Format: functional. The following applies: ip. The gist of the method:
as §2

For series [31], the system named is Mus musculus. Description: Compound was tested for anticonvulsant activity after intraperitoneal injection into mice by using scPTZ screen test after 0.25 hr. Format: functional. The following applies: ip. In a few lines:
as §2

Series [32] relates to Rattus norvegicus. Description: Compound was tested for anticonvulsant activity after Oral Administration into Rats by using MES screen test after 0.25h,dose 12.5 mg/kg; No activity was demonstarted. Format: functional, organism-based. Set-up: dose 12.5 mg/kg. The gist of the method: as §3
The test system of series [33] is Rattus norvegicus. Description: Compound was tested for anticonvulsant activity after Oral Administration into Rats by using MES screen test after 4h,dose 12.5 mg/kg; number of rats out of four which were protected. Format: functional. The gist of the method:
as §3

The test system of series [34] is Rattus norvegicus. Description: Anticonvulsant activity after oral administration into rats. Format: functional. Further details: concentration or dose not given beside the values.
The nature of series [35]: Compound was tested for toxicity after oral administration in rat by using neurotoxicity screen test after 2 hr. Format: organism-based. The settings on record: in vivo. The gist of the method: as §4
In series [36] the test system is Rattus norvegicus. Description: Compound was tested for anticonvulsant activity after Oral Administration into Rats by using MES screen test after 2h,dose 12.5 mg/kg; number of rats out of four which were protected. Format: functional. The gist of the method:
as §3

These results are taken from ChEMBL document CHEMBL1129428 (J Med Chem, 1996).

As for `NC(=O)N/N=C/c1ccc(Oc2cc(F)cc(F)c2)cc1`, the Dose in the series on Mus musculus [1] came out at 30 mg/kg; with Mus musculus [2] it was 30 mg/kg; in the series on Mus musculus [3] it was 100 mg/kg; in the series on Mus musculus [4], 300 mg/kg; with Mus musculus [5], 300 mg/kg. Further, in the series with Mus musculus [6], the ED50 amounted to 12.3 mg/kg. In [7], this molecule returned a TD50 at 1 h of 68.8 mg/kg. For the same molecule, the Activity worked out at 1 in the series on Rattus norvegicus [8]; 4 with Rattus norvegicus [9]; 3 in the series on Rattus norvegicus [10]; 4 with Rattus norvegicus [11]; 4 with Rattus norvegicus [12]. Moreover, the selectivity ratio in series [13] came to 5.58.
In [14], `NC(=O)N/N=C/c1ccc(Oc2ccc(F)c(F)c2)cc1` had a lipophilicity (logP) of 2.76. The Dose in the series with Mus musculus [1] was found to be 100 mg/kg; with Mus musculus [2], 30 mg/kg; in the series with Mus musculus [3], 30 mg/kg; in the series on Mus musculus [15] it was 300 mg/kg. For the same molecule, the 50% effective dose (ED50) with Mus musculus [16] was 14.5 mg/kg; in the series on Mus musculus [17], 72.8 mg/kg; with Rattus norvegicus [24], 2.37 mg/kg. For the same molecule, the TD50 at 2 h in [18] worked out at 94.8 mg/kg. Moreover, the Activity in the series on Rattus norvegicus [19] is reported as 4; in the series on Rattus norvegicus [20] it was 4; in the series with Rattus norvegicus [21] it was 2; with Rattus norvegicus [22], 4; in the series on Rattus norvegicus [23], 4. Further, in series [25], the TD50 is > 500 mg/kg. Moreover, in [26], the selectivity ratio turned out to be 1.3.
As to `NC(=O)N/N=C/c1ccc(Sc2ccccc2)cc1`, the Dose amounted to 30 mg/kg with Mus musculus [1], 30 mg/kg in the series on Mus musculus [2] and 300 mg/kg in the series with Mus musculus [5]. In addition, the ED50 with Mus musculus [16] was 15.6 mg/kg; with Rattus norvegicus [24] it was 4.29 mg/kg; with Mus musculus [30] it was > 46 mg/kg. Further, the TD50 at 2 h in series [27] turned out to be 181 mg/kg. In addition, the Activity was 4 in the series on Rattus norvegicus [19]; 4 with Rattus norvegicus [20]; “No activity” in the series on Rattus norvegicus [28]; 4 in the series with Rattus norvegicus [29]; 4 in the series with Rattus norvegicus [23]. In series [25], the TD50 is > 496 mg/kg.
In the case of `Cc1ccc(Oc2ccc(/C=N/NC(N)=O)cc2)c(C)c1`, the Dose with Mus musculus [1] came to 30 mg/kg; in the series on Mus musculus [2] it was 30 mg/kg; in the series with Mus musculus [3], 30 mg/kg; with Mus musculus [15], 30 mg/kg; in the series with Mus musculus [4], 300 mg/kg; in the series with Mus musculus [5] it was 100 mg/kg. For the same molecule, the ED50 in the series with Mus musculus [6] was 4.6 mg/kg; in the series with Mus musculus [31] it was 33.6 mg/kg. In [7], this molecule registered a TD50 at 1 h of 37 mg/kg. Besides, the Activity is listed as 1 in the series on Rattus norvegicus [8]; 4 in the series on Rattus norvegicus [9]; 4 in the series on Rattus norvegicus [10]; 4 in the series with Rattus norvegicus [11]; 4 with Rattus norvegicus [12].
As to `NC(=O)N/N=C/c1ccc(Oc2c(F)cccc2F)cc1`, the Dose came out at 30 mg/kg with Mus musculus [1]; 30 mg/kg in the series with Mus musculus [2]; 300 mg/kg with Mus musculus [3]; 300 mg/kg in the series with Mus musculus [15]; 300 mg/kg in the series with Mus musculus [4]; 300 mg/kg in the series on Mus musculus [5]. Further, the results for the TD50 at 2 h in series [18] and in series [35] were 125 mg/kg and > 500 mg/kg, respectively. Besides, the Activity entry is “No activity” in the series with Rattus norvegicus [32], 4 with Rattus norvegicus [33], 2 in the series on Rattus norvegicus [34] and 4 in the series with Rattus norvegicus [36]. In the series with Rattus norvegicus [24], this molecule yielded an ED50 of 5.53 mg/kg.

Broadly, the ED50 is the dose at which the effect has come halfway, by size or by number of responders. The TD50 is the 50% point of the dose-response relation for the toxic effect studied. By logP is commonly meant the decadic logarithm of the partition coefficient of the neutral form, usually between octanol and water.
